Measurements published in ChEMBL document CHEMBL4373711, “Development of 3,5-Dinitrophenyl-Containing 1,2,4-Triazoles and Their Trifluoromethyl Analogues as Highly Efficient Antitubercular Agents Inhibiting Decaprenylphosphoryl-β-d-ribofuranose 2'-Oxidase” (J Med Chem, 2019).
In brackets after ≈: the same amount, converted by molar mass.

Legend:
[1] = test system: Mycobacterium tuberculosis; assay: Antimycobacterial activity against multi-drug resistant Mycobacterium tuberculosis Praha 1 after 14 days; type: functional; conditions: Praha 1, 336 h
In short: (§1)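 M. tuberculosis strains (H37Rv and clinical MDR/XDR isolates) tested by microdilution in Šula's semisynthetic medium. Compounds were dissolved in DMSO and tested at 32 to 0.03 µM in twofold steps. Inoculum was a 1.0 McFarland suspension diluted 10-3. Plates were incubated at 37 °C and read at 14 and 21 days.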

[2] = test system: Mycobacterium tuberculosis; assay: Antimycobacterial activity against multi-drug resistant Mycobacterium tuberculosis Praha 1 after 21 days; type: functional; conditions: Praha 1, 504 h; in short: as §1
[3] = test system: Mycobacterium tuberculosis; assay: Antimycobacterial activity against multi-drug resistant Mycobacterium tuberculosis Praha 4 after 14 days; conditions: Praha 4, 336 h
[4] = test system: Mycobacterium tuberculosis; assay: Antimycobacterial activity against multi-drug resistant Mycobacterium tuberculosis Praha 4 after 21 days; type: functional; conditions: Praha 4, 504 h; in short: as §1
[5] = test system: Mycobacterium tuberculosis; assay: Antimycobacterial activity against multi-drug resistant Mycobacterium tuberculosis 9449/2007 after 21 days; type: functional; conditions: 9449/2007, 504 h; in short: as §1
[6] = test system: Mycobacterium tuberculosis; assay: Antimycobacterial activity against multi-drug resistant Mycobacterium tuberculosis 9449/2007 after 14 days; type: functional; conditions: 9449/2007, 336 h; in short: as §1
[7] = test system: Mycobacterium tuberculosis; assay: Antimycobacterial activity against multi-drug resistant Mycobacterium tuberculosis 234/2005 after 21 days; type: functional; conditions: 234/2005, 504 h; in short: as §1
[8] = test system: Mycobacterium tuberculosis; assay: Antimycobacterial activity against multi-drug resistant Mycobacterium tuberculosis 7357/1998 after 21 days; type: functional; conditions: 7357/1998, 504 h; in short: as §1
[9] = test system: Mycobacterium tuberculosis; assay: Antimycobacterial activity against multi-drug resistant Mycobacterium tuberculosis 7357/1998 after 14 days; type: functional; conditions: 7357/1998, 336 h; in short: as §1
[10] = test system: Mycobacterium tuberculosis; assay: Antimycobacterial activity against multi-drug resistant Mycobacterium tuberculosis 8666/2010 after 14 days; type: functional; conditions: 8666/2010, 336 h; in short: as §1
[11] = test system: Mycobacterium tuberculosis; assay: Antimycobacterial activity against multi-drug resistant Mycobacterium tuberculosis 8666/2010 after 21 days; type: functional; conditions: 8666/2010, 504 h; in short: as §1
[12] = test system: Mycobacterium tuberculosis; assay: microbe, parasite or virus in culture; conditions: 234/2005, 336 h

Row | Structure (SMILES) | MIC99 [1] [µM] | MIC99 [2] [µM] | MIC99 [3] [µM] | MIC99 [4] [µM] | MIC99 [5] [µM] | MIC99 [6] [µM] | MIC99 [7] [µM] | MIC99 [8] [µM] | MIC99 [9] [µM] | MIC99 [10] [µM] | MIC99 [11] [µM] | MIC99 [12] [µM]
1 | CCCSc1nnc(-c2cc([N+](=O)[O-])cc([N+](=O)[O-])c2)n1Cc1ccccc1 | 0.125 (≈ 0.0499 µg/mL) | 0.125 (≈ 0.0499 µg/mL) | 0.125 (≈ 0.0499 µg/mL) | 0.125 (≈ 0.0499 µg/mL) | 0.06 (≈ 0.024 µg/mL) | 0.125 (≈ 0.0499 µg/mL) | 0.125 (≈ 0.0499 µg/mL) | 0.06 (≈ 0.024 µg/mL) | 0.125 (≈ 0.0499 µg/mL) | 0.06 (≈ 0.024 µg/mL) | 0.125 (≈ 0.0499 µg/mL) | 0.06 (≈ 0.024 µg/mL)
2 | O=[N+]([O-])c1cc(-c2nnc(SCc3ccccc3)n2Cc2ccccc2)cc([N+](=O)[O-])c1 | 0.03 (≈ 0.0134 µg/mL) | 0.03 (≈ 0.0134 µg/mL) | 0.03 (≈ 0.0134 µg/mL) | 0.03 (≈ 0.0134 µg/mL) | 0.03 (≈ 0.0134 µg/mL) | 0.03 (≈ 0.0134 µg/mL) | 0.03 (≈ 0.0134 µg/mL) | 0.03 (≈ 0.0134 µg/mL) | 0.03 (≈ 0.0134 µg/mL) | 0.03 (≈ 0.0134 µg/mL) | 0.03 (≈ 0.0134 µg/mL) | 0.03 (≈ 0.0134 µg/mL)
3 | CN[C@@H]1[C@H](O[C@H]2[C@H](O[C@H]3[C@H](O)[C@@H](O)[C@H](N=C(N)N)[C@@H](O)[C@@H]3N=C(N)N)O[C@@H](C)[C@]2(O)C=O)O[C@@H](CO)[C@H](O)[C@H]1O [STREPTOMYCIN] |  |  | > 32 |  | > 32 |  |  | > 32 |  | > 32 |  | 
4 | O=[N+]([O-])c1cc(-c2nnc(SCc3ccc(Cl)cc3)n2Cc2ccccc2)cc([N+](=O)[O-])c1 | 0.125 (≈ 0.0602 µg/mL) | 0.25 (≈ 0.12 µg/mL) | 0.125 (≈ 0.0602 µg/mL) | 0.25 (≈ 0.12 µg/mL) | 0.125 (≈ 0.0602 µg/mL) | 0.25 (≈ 0.12 µg/mL) | 0.25 (≈ 0.12 µg/mL) | 0.125 (≈ 0.0602 µg/mL) | 0.25 (≈ 0.12 µg/mL) | 0.125 (≈ 0.0602 µg/mL) | 0.25 (≈ 0.12 µg/mL) | 0.125 (≈ 0.0602 µg/mL)
5 | CCCCCCCCSc1nnc(-c2cc([N+](=O)[O-])cc([N+](=O)[O-])c2)n1Cc1ccccc1 | 0.125 (≈ 0.0587 µg/mL) | 0.25 (≈ 0.117 µg/mL) | 0.125 (≈ 0.0587 µg/mL) | 0.25 (≈ 0.117 µg/mL) | 0.125 (≈ 0.0587 µg/mL) | 0.25 (≈ 0.117 µg/mL) | 0.25 (≈ 0.117 µg/mL) | 0.125 (≈ 0.0587 µg/mL) | 0.25 (≈ 0.117 µg/mL) | 0.125 (≈ 0.0587 µg/mL) | 0.25 (≈ 0.117 µg/mL) | 0.125 (≈ 0.0587 µg/mL)
6 | Cn1c(SCc2ccccc2)nnc1-c1cc([N+](=O)[O-])cc([N+](=O)[O-])c1 | 0.03 (≈ 0.0111 µg/mL) | 0.03 (≈ 0.0111 µg/mL) | 0.03 (≈ 0.0111 µg/mL) | 0.03 (≈ 0.0111 µg/mL) | 0.03 (≈ 0.0111 µg/mL) | 0.03 (≈ 0.0111 µg/mL) | 0.03 (≈ 0.0111 µg/mL) | 0.03 (≈ 0.0111 µg/mL) | 0.03 (≈ 0.0111 µg/mL) | 0.03 (≈ 0.0111 µg/mL) | 0.03 (≈ 0.0111 µg/mL) | 0.03 (≈ 0.0111 µg/mL)
7 | O=[N+]([O-])c1cc(-c2nnc(SCc3ccc(Cl)c(Cl)c3)n2Cc2ccccc2)cc(C(F)(F)F)c1 | 2 (≈ 1.08 µg/mL) | 2 (≈ 1.08 µg/mL) | 2 (≈ 1.08 µg/mL) | 2 (≈ 1.08 µg/mL) | 2 (≈ 1.08 µg/mL) | 2 (≈ 1.08 µg/mL) | 2 (≈ 1.08 µg/mL) | 2 (≈ 1.08 µg/mL) | 2 (≈ 1.08 µg/mL) | 2 (≈ 1.08 µg/mL) | 2 (≈ 1.08 µg/mL) | 2 (≈ 1.08 µg/mL)
8 | O=[N+]([O-])c1cc(CSc2nnc(-c3ccccc3)n2Cc2ccccc2)cc([N+](=O)[O-])c1 | 2 (≈ 0.895 µg/mL) | 4 (≈ 1.79 µg/mL) | 2 (≈ 0.895 µg/mL) | 4 (≈ 1.79 µg/mL) | 4 (≈ 1.79 µg/mL) | 4 (≈ 1.79 µg/mL) | 4 (≈ 1.79 µg/mL) | 2 (≈ 0.895 µg/mL) | 4 (≈ 1.79 µg/mL) | 2 (≈ 0.895 µg/mL) | 4 (≈ 1.79 µg/mL) | 4 (≈ 1.79 µg/mL)
9 | COc1ccc(CSc2nnc(-c3cc([N+](=O)[O-])cc([N+](=O)[O-])c3)n2Cc2ccccc2)cc1 | 0.03 (≈ 0.0143 µg/mL) | 0.03 (≈ 0.0143 µg/mL) | 0.03 (≈ 0.0143 µg/mL) | 0.03 (≈ 0.0143 µg/mL) | 0.03 (≈ 0.0143 µg/mL) | 0.03 (≈ 0.0143 µg/mL) | 0.03 (≈ 0.0143 µg/mL) | 0.03 (≈ 0.0143 µg/mL) | 0.03 (≈ 0.0143 µg/mL) | 0.03 (≈ 0.0143 µg/mL) | 0.03 (≈ 0.0143 µg/mL) | 0.03 (≈ 0.0143 µg/mL)
10 | CCCCCCn1c(SCc2cc([N+](=O)[O-])cc([N+](=O)[O-])c2)nnc1-c1ccccc1 | 1 (≈ 0.442 µg/mL) | 2 (≈ 0.883 µg/mL) | 2 (≈ 0.883 µg/mL) | 4 (≈ 1.77 µg/mL) | 1 (≈ 0.442 µg/mL) | 2 (≈ 0.883 µg/mL) | 2 (≈ 0.883 µg/mL) | 1 (≈ 0.442 µg/mL) | 2 (≈ 0.883 µg/mL) | 1 (≈ 0.442 µg/mL) | 2 (≈ 0.883 µg/mL) | 2 (≈ 0.883 µg/mL)
11 | O=[N+]([O-])c1cc(-c2nnc(SCc3ccc(Br)cc3)n2Cc2ccccc2)cc([N+](=O)[O-])c1 | 0.125 (≈ 0.0658 µg/mL) | 0.25 (≈ 0.132 µg/mL) | 0.125 (≈ 0.0658 µg/mL) | 0.25 (≈ 0.132 µg/mL) | 0.125 (≈ 0.0658 µg/mL) | 0.25 (≈ 0.132 µg/mL) | 0.25 (≈ 0.132 µg/mL) | 0.125 (≈ 0.0658 µg/mL) | 0.25 (≈ 0.132 µg/mL) | 0.25 (≈ 0.132 µg/mL) | 0.25 (≈ 0.132 µg/mL) | 0.125 (≈ 0.0658 µg/mL)
